Screens: PubChem BioAssay, Broad Institute
Xi reactivation – reactivates the inactive X chromosome in mouse fibroblasts | activation, % at 7.58 µM | AID 743238 | 360,000 compounds, 0.055% hits | XiGFP mouse fibroblasts, % GFP-positive cells imaging, 3 d; cells co-treated with 5-aza-dC sensitizer; scaled so ellipticine positive control = 100%;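 active means mean normalized replicate activation at least 10% and every replicate at or above 10%; inconclusive means only one of the two criteria met; inactive means mean below 10% and not all replicates reach 10%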;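 further: 0% = median of on-plate neutral control wells and 100% = ellipticine 6 µM median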
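System: XiGFP fibroblasts, SV40-immortalized. Medium: DMEM plus 5-aza-dC sensitizer. Doses: single point. Timing: 3 d treatment, 15 min room-temperature fixation. Control set: ellipticine 6 µM.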
MITF act – activators of MITF-driven TRPM1 promoter activity in SK-MEL-5 cells; activation, % at 12.5 µM; 300,000 compounds, 0.75% hits; SK-MEL-5 TRPM1-promoter luciferase, 24 h; % of positive control, neutral wells = 0; AID 588334;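 active means mean activation of at least 80% with every replicate also reaching 80%; inconclusive means mean reaches 80% but some replicate falls short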;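 further: 0% = neutral control wells and 100% = parthenolide positive control wells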
esBAF inh – blocks esBAF chromatin remodeling in mouse ES cells. Bmi1-luciferase knock-in reporter, 24 h; 100% = twice the neutral-well signal. reporter increase, % at 12.5 µM. 350,000 compounds, 2% hits; in the data active means activation above about 40%; inconclusive means no clear call, values can overlap the other calls;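 further: 0% = median of the plate's neutral control wells and 100% = double that signal; a rise in the Bmi1 reporter signal indicates esBAF inhibition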
Vif imaging – blocks HIV Vif function | HEK293T cells, Vif self-association by quenched fluorescence, imaging, 24 h | inhibition, % at 7.49 µM | 340,000 compounds, 0.35% hits; in the data active means inhibition above about 50%, passing the limit was not always enough; inconclusive means no clear call, values can overlap the other calls; inactive means below about 31%
Wnt act – activates Wnt/beta-catenin signaling in a reporter cell assay; 300,000 compounds, 1.2% hits; activation, % at 9.35 µM; activator, plate reader; in the data active means activation above about 30%, passing the limit was not always enough; inconclusive means no clear call, values can overlap the other calls;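 further: 0% = neutral control wells and 100% = positive control wells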
* hit, by the source's call. Shown are actives, neighbours in structure and some others; about 2.6% of the full set was active somewhere.

Results for COc1ccc(NC(=O)Nc2ccc3c(c2)CCC3)cc1OC ?
Xi reactivation: 0; MITF act: 21; Vif imaging: 5; Wnt act: 2

What do the screens show for `CNc1ncc(C(=O)c2ccc(Cl)c(Cl)c2)s1`?
esBAF inh: 77*; Vif imaging: -1

How did COc1ccc2cc(-c3csc(-c4cccnc4)n3)ccc2c1 do in these assays?
MITF act: inconclusive; esBAF inh: 59*; Vif imaging: 15

Results for Cc1cccc(C#Cc2ccccc2)n1 ?
Xi reactivation: 0; MITF act: 76; esBAF inh: 11; Vif imaging: -10; Wnt act: 67*

How did CCOc1ccc(CN(C(=O)c2ccccn2)c2ccc(OC)c(Cl)c2)cc1 do in these assays?
Xi reactivation: 0; MITF act: 21; esBAF inh: 46*; Vif imaging: 3; Wnt act: 3

Results for CCCCNc1ccc2c(c1)C1CC2CCN1C(=O)OCc1ccccc1 (stereo not drawn) ?
Xi reactivation: 1; MITF act: 125*; esBAF inh: 100*; Vif imaging: -1; Wnt act: 11

How did Cc1noc(C)c1NC(=O)Nc1ccc2c(c1)C(=O)N([C@H](C)CO)C[C@@H](C)[C@H](CN(C)C(=O)Nc1ccc3c(c1)OCO3)O2 do in these assays?
Xi reactivation: 0; esBAF inh: 1

Results for O=C(C1CCCCC1)N1CC2(C1)[C@H](c1ccccc1)[C@H](CO)N2Cc1ccccc1F ?
Xi reactivation: 0

How did Cc1cccc(C)c1OCC(=O)Nc1cccc(C(=O)O)c1 do in these assays?
Xi reactivation: 0; MITF act: -3; Vif imaging: -10; Wnt act: 8

Results for O=C1c2ccccc2NC(c2ccc(-c3ccc(C(F)(F)F)cc3)o2)N1O (stereo not drawn) ?
Xi reactivation: 1; MITF act: -26; esBAF inh: -1; Wnt act: 5

How did COc1cc2c(cc1NCc1ccccn1)oc1ccccc12 do in these assays?
MITF act: 24; esBAF inh: 45*; Vif imaging: -3; Wnt act: 24

Results for CCOc1ccc(N2C(=O)c3ccccc3NC2(C)CC)cc1 (stereo not drawn) ?
Xi reactivation: 0; MITF act: 124*; esBAF inh: 18; Vif imaging: -10; Wnt act: inconclusive

What do the screens show for `COc1ccc(NC(=O)N[C@H]2CC[C@H](CCNC(=O)Nc3cc(F)ccc3F)O[C@@H]2CO)cc1`?
Xi reactivation: 2; esBAF inh: 0

What do the screens show for `CCC(=O)NC(=S)Nc1ccc(NC(=O)c2ccc(Br)o2)cc1`?
Xi reactivation: 0; MITF act: 5; esBAF inh: 69*; Vif imaging: -6; Wnt act: -3

Results for CCc1cc2c(=O)[nH]c(-c3ccccn3)nc2s1 ?
Xi reactivation: 2; MITF act: -27; Vif imaging: -8; Wnt act: 34*

Results for Cc1occc1C(=O)NNC(=O)c1ccccc1F ?
Xi reactivation: 0; MITF act: 26; Vif imaging: -7; Wnt act: 37*

Results for S=C1c2ccccc2CN1c1ccccc1 ?
Xi reactivation: 0; MITF act: 47; esBAF inh: 29; Vif imaging: -2; Wnt act: 9

Results for Cc1occc1C(=O)N/N=C/c1cccc2ccccc12 ?
Xi reactivation: 0; MITF act: 97*; esBAF inh: 69*; Vif imaging: 10; Wnt act: 18

What do the screens show for `C[C@H](CO)N1C[C@H](C)[C@H](CN(C)Cc2ccc(C(=O)Nc3ccccc3N)cc2)Oc2c(NS(=O)(=O)c3ccccc3)cccc2C1=O`?
Xi reactivation: 0

Results for C[C@@H]1CN([C@@H](C)CO)C(=O)c2cc(NC(=O)CCN3CCOCC3)ccc2O[C@@H]1CN(C)S(=O)(=O)c1cccs1 ?
Xi reactivation: -1; esBAF inh: -2

How did C[C@@H]1CCCCO[C@H](CN(C)S(C)(=O)=O)[C@@H](C)CN([C@@H](C)CO)C(=O)c2cc(NS(C)(=O)=O)ccc2O1 do in these assays?
Xi reactivation: 0; esBAF inh: 3

How did c1ccc(OCCOc2ncnc3ccccc23)cc1 do in these assays?
MITF act: inconclusive; esBAF inh: 51*; Vif imaging: -19

Results for Fc1ccc2cc(-c3ccccc3)ncc2c1 ?
Xi reactivation: 0; MITF act: 92*; esBAF inh: 61*; Vif imaging: 4; Wnt act: 33*

How did C[C@@H]1CCCCO[C@H](CN(C)C(=O)Nc2ccc(F)cc2)[C@@H](C)CN([C@@H](C)CO)C(=O)c2cc(NS(=O)(=O)c3cccs3)ccc2O1 do in these assays?
Xi reactivation: 0

Results for N#C/C(C(=O)N1CCOCC1)=C1/SC(Cc2ccccc2Cl)C(=O)N1c1ccccc1 (stereo not drawn) ?
Xi reactivation: 0; MITF act: 3; Vif imaging: 0; Wnt act: 35*

How did CC1CCCN(c2ccc(C(=O)NCC3CCCO3)cn2)C1 (stereo not drawn) do in these assays?
MITF act: 54; esBAF inh: 50*; Vif imaging: -1; Wnt act: 8

How did O=C(C[C@@H]1C=C[C@H](NC(=O)C2CC2)[C@@H](CO)O1)NCCCN1CCOCC1 do in these assays?
Xi reactivation: 0; esBAF inh: -3

What do the screens show for `Cc1cnc(C(=O)OCC(=O)c2c[nH]c3ccccc23)cn1`?
Xi reactivation: 0; MITF act: -23; esBAF inh: -4; Vif imaging: 3; Wnt act: 5

Results for C[C@H](CO)N1C[C@H](C)[C@@H](CN(C)Cc2ccc(C(F)(F)F)cc2)OCCCC[C@H](C)Oc2ccc(NC(=O)Nc3ccc(F)cc3)cc2C1=O ?
Xi reactivation: 0; esBAF inh: -5

Results for O=C(Nc1ccccc1)c1ccc(-c2ccccc2)s1 ?
Xi reactivation: 0; MITF act: 85*; Vif imaging: 7; Wnt act: 5

Results for O=C(/C=C/c1ccc([N+](=O)[O-])cc1)Nc1cccnc1 ?
MITF act: 8; esBAF inh: 23; Vif imaging: -2; Wnt act: 38*

How did COc1cc(Cl)ccc1OCc1cc(C(=O)N2C[C@H]3CC[C@H]2C3)no1 do in these assays?
Xi reactivation: 0; MITF act: 55; esBAF inh: 63*; Vif imaging: -7; Wnt act: -1

What do the screens show for `Nc1c(-c2ccc(Cl)cc2)cnn1-c1ccccc1`?
Xi reactivation: 0; MITF act: 92*; esBAF inh: 31; Vif imaging: 14; Wnt act: inconclusive

Results for CC(=O)Nc1ccc2nc(NC(=O)c3ccco3)sc2c1 ?
Xi reactivation: 0; MITF act: 19; esBAF inh: 10; Vif imaging: 0; Wnt act: 16

Results for C[C@@H]1CCCCO[C@@H](CN(C)Cc2ccccc2)[C@H](C)CN([C@@H](C)CO)C(=O)c2cc(NC(=O)Nc3ccc4c(c3)OCO4)ccc2O1 ?
Xi reactivation: 0; esBAF inh: -5

How did COc1ccc(CN(C(=O)c2cc3ccccc3oc2=O)C2CCCC2)cc1 do in these assays?
MITF act: -1; Vif imaging: -2; Wnt act: 2
